Test results reported in ChEMBL document CHEMBL4265982, “Hybrid compounds from chalcone and 1,2-benzothiazine pharmacophores as selective inhibitors of alkaline phosphatase isozymes” (Eur J Med Chem, 2018).
pIC50: −log10 of the molar value. Calls of active or inactive are those of the source. No cut-off for these calls is given here.

What was measured:
[1] = molecular target: T1, Alkaline phosphatase, tissue-nonspecific isozyme (Homo sapiens, UniProt P05186); assay: Inhibition of human TNAP expressed in African green monkey COS7 cell membranes using CDP-star as substrate pretreated for 5 to 10 mins followed by substrate addition and measured after 15 to 20 mins by […]
T1 sequence (P05186 whole entry): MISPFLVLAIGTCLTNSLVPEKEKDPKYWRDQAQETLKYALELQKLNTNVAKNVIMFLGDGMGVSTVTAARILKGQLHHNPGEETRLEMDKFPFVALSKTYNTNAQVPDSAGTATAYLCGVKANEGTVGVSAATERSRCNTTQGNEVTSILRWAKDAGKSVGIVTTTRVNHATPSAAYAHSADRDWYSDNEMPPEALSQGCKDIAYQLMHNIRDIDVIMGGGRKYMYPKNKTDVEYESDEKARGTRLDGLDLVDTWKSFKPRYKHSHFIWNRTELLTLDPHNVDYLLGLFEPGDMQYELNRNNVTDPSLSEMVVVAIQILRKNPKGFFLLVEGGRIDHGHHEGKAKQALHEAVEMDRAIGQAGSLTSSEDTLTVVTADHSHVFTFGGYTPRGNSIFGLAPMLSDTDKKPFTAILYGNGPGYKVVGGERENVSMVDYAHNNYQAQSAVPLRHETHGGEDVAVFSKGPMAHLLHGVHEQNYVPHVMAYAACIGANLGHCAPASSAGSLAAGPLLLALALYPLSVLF

HeLa = assay: Cytotoxicity against human HeLa cells assessed as cell growth inhibition at 100 uM after 24 hrs by MTT assay; assay type: functional; conditions: read-out: GI
Procedure, shortened: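 HeLa cells seeded overnight at 2.5 × 10⁴ cells/mL, then exposed to compound (final 100 μM) for 24 h at 37 °C. MTT (5 μg/well) added for 4 h, then solubilised with 50% isopropanol/10% SDS. OD read at 570 nm minus 690 nm background. Percent inhibition relative to untreated control; triplicate, mean of three independent experiments ± SEM.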

Homo sapiens = species: Homo sapiens; assay: Selectivity index, ratio of IC50 for human TNAP expressed in African green monkey COS7 cell membranes to IC50 for human IAP expressed in African green monkey COS7 cell membranes
Procedure, shortened: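 Ratio of IC50 at h-TNAP to IC50 at h-IAP. Each IC50 is from the CDP-Star luminescence assay on lysates of transfected COS-7 cells, pH 9.8 DEA buffer. Index > 1 means selectivity for h-IAP; < 1 means selectivity for h-TNAP.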

[2] = molecular target: T2, Intestinal-type alkaline phosphatase (Homo sapiens, UniProt P09923); assay: Inhibition of human IAP expressed in African green monkey COS7 cell membranes using CDP-star as substrate pretreated for 5 to 10 mins followed by substrate addition and measured after 15 to 20 mins by […]
Procedure, shortened: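 Enzyme from transfected COS-7 lysates (h-TNAP 46 ng/well, h-IAP 57 ng/well), stored with 7.5% glycerol at -80 °C. Inhibitor tested up to 200 μM, final DMSO 1%, in 3 M DEA pH 9.8 with 2.5 mM MgCl2 and 0.05 mM ZnCl2. Preincubation 37 °C for 5–10 min, then CDP-Star added. Luminescence read after 15–20 min. IC50 from curve fitting, mean ± SEM, n = 3.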
Target sequence in this assay (P09923 whole entry): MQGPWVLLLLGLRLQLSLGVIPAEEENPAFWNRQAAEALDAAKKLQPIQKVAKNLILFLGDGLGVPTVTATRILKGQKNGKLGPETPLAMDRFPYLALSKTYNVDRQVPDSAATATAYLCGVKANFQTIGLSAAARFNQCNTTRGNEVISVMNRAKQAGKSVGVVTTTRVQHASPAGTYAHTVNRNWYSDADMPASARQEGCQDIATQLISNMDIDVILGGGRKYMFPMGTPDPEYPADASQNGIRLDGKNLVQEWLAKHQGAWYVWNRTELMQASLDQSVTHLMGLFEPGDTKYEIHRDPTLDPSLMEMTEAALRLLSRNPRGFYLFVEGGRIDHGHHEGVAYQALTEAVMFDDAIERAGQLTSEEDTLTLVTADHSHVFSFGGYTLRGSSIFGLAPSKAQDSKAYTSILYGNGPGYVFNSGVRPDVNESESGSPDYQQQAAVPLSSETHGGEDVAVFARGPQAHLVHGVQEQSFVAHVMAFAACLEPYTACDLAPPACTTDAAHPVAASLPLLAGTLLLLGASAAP

[3] = molecular target: T2, Intestinal-type alkaline phosphatase; assay: Competitive inhibition of human IAP expressed in African green monkey COS7 cell membranes up to 1.5 uM using CDP-star as substrate pretreated for 5 to 10 mins followed by substrate addition and measured after 15 to 20 mins by double reciprocal plot analysis
Target sequence in this assay (P09923 whole entry, looked up): as the sequence (P09923 whole entry) above

[4] = molecular target: T3, Alkaline phosphatase, tissue-nonspecific isozyme (Homo sapiens) (UniProt P05186); assay: Non-competitive inhibition of human TNAP expressed in African green monkey COS7 cell membranes up to 0.3 uM using CDP-star as substrate pretreated for 5 to 10 mins followed by substrate addition and measured after 15 to 20 mins by double reciprocal plot analysis
T3 sequence (whole entry): T1 sequence (P05186 whole entry)
Procedure, shortened: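 Kinetics: double reciprocal plots of initial velocity versus CDP-Star concentration at several inhibitor concentrations. Enzyme is lysate of COS-7 cells transfected with h-TNAP plasmid (lipofectamine, 5 h, 37 °C, harvested 40–72 h). Buffer 3 M DEA pH 9.8, 2.5 mM MgCl2, 0.05 mM ZnCl2. Preincubation 5–10 min at 37 °C, luminescence read 15–20 min after substrate.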

[5] = molecular target: T3, Alkaline phosphatase, tissue-nonspecific isozyme (Homo sapiens); assay: Potency index, ratio of levamisole IC50 to test compound IC50 for human TNAP

Compound	pIC50 [1]	inhibition of growth at 100 µM (HeLa) [%]	Ratio IC50 (Homo sapiens)	pIC50 [2]	inhibition [3]	inhibition [4]	Ratio IC50 [5]
COc1ccc(/C=C2\NS(=O)(=O)c3ccccc3C2=O)cc1	5.39	11	2.6	5.82			
O=C1/C(=C/c2c(F)cccc2F)NS(=O)(=O)c2ccccc21	5.82	17	0.1	4.97			
O=C1/C(=C/c2ccc(Cl)cc2Cl)NS(=O)(=O)c2ccccc21	< 3.70	59	> 53	5.30			
COc1cccc(/C=C2\NS(=O)(=O)c3ccccc3C2=O)c1	< 3.70	39	> 190	5.98	Active		
O=C1/C(=C/c2ccccc2)NS(=O)(=O)c2ccccc21	6.18	19	0.4	5.75			
O=C1/C(=C/c2ccc(Cl)cc2)NS(=O)(=O)c2ccccc21	6.60	55	0.1	5.36		Active	80
O=C1/C(=C/c2ccc(F)cc2)NS(=O)(=O)c2ccccc21	5.87	41	0.4	5.51			
N[C@@H](Cc1ccccc1)C(=O)O [PHENYLALANINE]	< 3.70		> 2				
O=C1/C(=C/c2ccc(Br)cc2)NS(=O)(=O)c2ccccc21	5.84	59	0.4	5.43			
O=C1/C(=C/c2cccc(Cl)c2)NS(=O)(=O)c2ccccc21	< 3.70	64	> 50	5.42			
O=C1/C(=C/c2cccc(O)c2)NS(=O)(=O)c2ccccc21	5.45	15	3	5.92			
COc1ccccc1/C=C1\NS(=O)(=O)c2ccccc2C1=O	5.59	17	2.1	5.91			
c1ccc([C@H]2CN3CCSC3=N2)cc1 [LEVAMISOLE]				< 3.70			
O=C1/C(=C/c2cccc(F)c2)NS(=O)(=O)c2ccccc21	5.50	53	0.3	5.00			
Cc1ccccc1/C=C1\NS(=O)(=O)c2ccccc2C1=O	5.63	7	0.6	5.43			
O=C1/C(=C/c2cccc(Br)c2)NS(=O)(=O)c2ccccc21	< 3.70	65	> 26	5.59			
O=C1/C(=C/c2ccccc2Br)NS(=O)(=O)c2ccccc21	< 3.70	53	> 1	5.13			
